In ChEMBL document CHEMBL5724801, “EUbOPEN Chemogenomics Library - Multiplex” (2024):
Several values for one entry are separate records, joined by “and”; a condition that tells them apart may be missing. Equal entries are not always repeated.

Tested on: HEK-293T
Assay: Multiplex assay against HEK293T
Assay type: toxicity, cell-based
Conditions: human
Outline: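 With compound added, live cells were imaged on a CQ1 microscope at 37°C and 5% CO2; staining with Hoechst33342, BioTracker Green Microtubule Cytoskeleton Dye, MitoTracker Red and Annexin V Alexa Fluor 680 had been done at seeding. The CellPathfinder machine-learning gating scheme split cells into Hoechst high-intensity objects or normal cells, normal cells into healthy, pyknosed or fragmented nuclei, and pyknosed cells into mitotic or apoptotic. The tubulin, mitochondrial-mass and membrane-permeability phenotypes are per cents of healthy-nucleus cells.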

[1] = 12 h, 1 µM, compound concentration 1 uM
[2] = 12 h, 10 µM, compound concentration 10 uM
[3] = 24 h, 1 µM, compound concentration 1 uM
[4] = 24 h, 10 µM, compound concentration 10 uM
[5] = 48 h, 1 µM, compound concentration 1 uM
[6] = 48 h, 10 µM, compound concentration 10 uM

SMILES: O=C(Nc1cc(-c2ccccc2)nn1-c1ccccc1F)c1ccc([N+](=O)[O-])cc1
- Population Apoptotic (%) [1]: 33% and 37%
- Population Fragmented Nuclei (%) [1]: 7% and 6%
- Population Healthy Nuclei (%) [1]: 78% and 83%
- Population Hoechst High Intensity Objects (%) [1]: 9% and 6%
- Population Membrane Permeable-Phenotype (%) [1]: 0%
- Population Mitochondria Different-Phenotype (%) [1]: 31% and 48%
- Population Mitotic Cells (%) [1]: 66% and 62%
- Population Normal (%) [1]: 90% and 94%
- Population Pyknosed Nuclei (%) [1]: 13% and 9%
- Population Tubulin-Different-Phenotype (%) [1]: 19%
- Total Cell Count [1]: 402 and 417
- Population Apoptotic (%) [2]: 37% and 44%
- Population Fragmented Nuclei (%) [2]: 10% and 6%
- Population Healthy Nuclei (%) [2]: 71% and 73%
- Population Hoechst High Intensity Objects (%) [2]: 5% and 6%
- Population Membrane Permeable-Phenotype (%) [2]: 0%
- Population Mitochondria Different-Phenotype (%) [2]: 41% and 65%
- Population Mitotic Cells (%) [2]: 62% and 55%
- Population Normal (%) [2]: 94% and 93%
- Population Pyknosed Nuclei (%) [2]: 17% and 20%
- Population Tubulin-Different-Phenotype (%) [2]: 40% and 45%
- Total Cell Count [2]: 342 and 367
- Population Apoptotic (%) [3]: 33% and 35%
- Population Fragmented Nuclei (%) [3]: 8% and 12%
- Population Healthy Nuclei (%) [3]: 78%
- Population Hoechst High Intensity Objects (%) [3]: 4%
- Population Membrane Permeable-Phenotype (%) [3]: 0% and 1%
- Population Mitochondria Different-Phenotype (%) [3]: 21% and 31%
- Population Mitotic Cells (%) [3]: 66% and 64%
- Population Normal (%) [3]: 95%
- Population Pyknosed Nuclei (%) [3]: 12% and 8%
- Population Tubulin-Different-Phenotype (%) [3]: 17% and 16%
- Total Cell Count [3]: 481 and 530
- Population Apoptotic (%) [4]: 15% and 22%
- Population Fragmented Nuclei (%) [4]: 9% and 7%
- Population Healthy Nuclei (%) [4]: 77% and 83%
- Population Hoechst High Intensity Objects (%) [4]: 2% and 3%
- Population Membrane Permeable-Phenotype (%) [4]: 0%
- Population Mitochondria Different-Phenotype (%) [4]: 35% and 47%
- Population Mitotic Cells (%) [4]: 84% and 77%
- Population Normal (%) [4]: 97% and 96%
- Population Pyknosed Nuclei (%) [4]: 13% and 8%
- Population Tubulin-Different-Phenotype (%) [4]: 35% and 33%
- Total Cell Count [4]: 434 and 482
- Population Apoptotic (%) [5]: 17% and 33%
- Population Fragmented Nuclei (%) [5]: 13% and 17%
- Population Healthy Nuclei (%) [5]: 79% and 74%
- Population Hoechst High Intensity Objects (%) [5]: 3% and 2%
- Population Membrane Permeable-Phenotype (%) [5]: 2%
- Population Mitochondria Different-Phenotype (%) [5]: 14% and 15%
- Population Mitotic Cells (%) [5]: 82% and 66%
- Population Normal (%) [5]: 96% and 97%
- Population Pyknosed Nuclei (%) [5]: 7%
- Population Tubulin-Different-Phenotype (%) [5]: 9% and 11%
- Total Cell Count [5]: 893 and 799
- Population Apoptotic (%) [6]: 22% and 20%
- Population Fragmented Nuclei (%) [6]: 12% and 15%
- Population Healthy Nuclei (%) [6]: 77%
- Population Hoechst High Intensity Objects (%) [6]: 2% and 3%
- Population Membrane Permeable-Phenotype (%) [6]: 2% and 1%
- Population Mitochondria Different-Phenotype (%) [6]: 19% and 27%
- Population Mitotic Cells (%) [6]: 77% and 79%
- Population Normal (%) [6]: 97% and 96%
- Population Pyknosed Nuclei (%) [6]: 9% and 6%
- Population Tubulin-Different-Phenotype (%) [6]: 23% and 26%
- Total Cell Count [6]: 671 and 666

SMILES: CN1CCN(c2cc(-c3ccccc3)nc(N)n2)CC1
- Population Apoptotic (%) [1]: 40% and 34%
- Population Fragmented Nuclei (%) [1]: 8% and 5%
- Population Healthy Nuclei (%) [1]: 79% and 84%
- Population Hoechst High Intensity Objects (%) [1]: 6%
- Population Membrane Permeable-Phenotype (%) [1]: 0%
- Population Mitochondria Different-Phenotype (%) [1]: 35% and 48%
- Population Mitotic Cells (%) [1]: 60% and 65%
- Population Normal (%) [1]: 93%
- Population Pyknosed Nuclei (%) [1]: 11% and 10%
- Population Tubulin-Different-Phenotype (%) [1]: 21% and 16%
- Total Cell Count [1]: 383 and 354
- Population Apoptotic (%) [2]: 23% and 36%
- Population Fragmented Nuclei (%) [2]: 7% and 6%
- Population Healthy Nuclei (%) [2]: 82% and 81%
- Population Hoechst High Intensity Objects (%) [2]: 7% and 10%
- Population Membrane Permeable-Phenotype (%) [2]: 0%
- Population Mitochondria Different-Phenotype (%) [2]: 46% and 63%
- Population Mitotic Cells (%) [2]: 76% and 63%
- Population Normal (%) [2]: 92% and 89%
- Population Pyknosed Nuclei (%) [2]: 9% and 12%
- Population Tubulin-Different-Phenotype (%) [2]: 30% and 20%
- Total Cell Count [2]: 416 and 296
- Population Apoptotic (%) [3]: 20% and 36%
- Population Fragmented Nuclei (%) [3]: 9%
- Population Healthy Nuclei (%) [3]: 79% and 82%
- Population Hoechst High Intensity Objects (%) [3]: 4%
- Population Membrane Permeable-Phenotype (%) [3]: 1%
- Population Mitochondria Different-Phenotype (%) [3]: 16% and 24%
- Population Mitotic Cells (%) [3]: 79% and 63%
- Population Normal (%) [3]: 95%
- Population Pyknosed Nuclei (%) [3]: 11% and 8%
- Population Tubulin-Different-Phenotype (%) [3]: 12% and 8%
- Total Cell Count [3]: 488 and 480
- Population Apoptotic (%) [4]: 44% and 34%
- Population Fragmented Nuclei (%) [4]: 13% and 9%
- Population Healthy Nuclei (%) [4]: 75% and 79%
- Population Hoechst High Intensity Objects (%) [4]: 6% and 9%
- Population Membrane Permeable-Phenotype (%) [4]: 0%
- Population Mitochondria Different-Phenotype (%) [4]: 32% and 50%
- Population Mitotic Cells (%) [4]: 55% and 65%
- Population Normal (%) [4]: 93% and 90%
- Population Pyknosed Nuclei (%) [4]: 11%
- Population Tubulin-Different-Phenotype (%) [4]: 19% and 17%
- Total Cell Count [4]: 577 and 378
- Population Apoptotic (%) [5]: 23% and 14%
- Population Fragmented Nuclei (%) [5]: 13%
- Population Healthy Nuclei (%) [5]: 78% and 80%
- Population Hoechst High Intensity Objects (%) [5]: 1% and 2%
- Population Membrane Permeable-Phenotype (%) [5]: 1% and 0%
- Population Mitochondria Different-Phenotype (%) [5]: 12% and 14%
- Population Mitotic Cells (%) [5]: 76% and 85%
- Population Normal (%) [5]: 98% and 97%
- Population Pyknosed Nuclei (%) [5]: 7% and 6%
- Population Tubulin-Different-Phenotype (%) [5]: 12% and 9%
- Total Cell Count [5]: 745 and 804
- Population Apoptotic (%) [6]: 16% and 27%
- Population Fragmented Nuclei (%) [6]: 17% and 13%
- Population Healthy Nuclei (%) [6]: 75% and 81%
- Population Hoechst High Intensity Objects (%) [6]: 3%
- Population Membrane Permeable-Phenotype (%) [6]: 0% and 1%
- Population Mitochondria Different-Phenotype (%) [6]: 25% and 24%
- Population Mitotic Cells (%) [6]: 83% and 72%
- Population Normal (%) [6]: 96%
- Population Pyknosed Nuclei (%) [6]: 6% and 4%
- Population Tubulin-Different-Phenotype (%) [6]: 14% and 11%
- Total Cell Count [6]: 861 and 645
